We go through five compounds from ChEMBL document CHEMBL3745598, “Synthesis and biological evaluation of disubstituted amidoxanthones as potential telomeric G-quadruplex DNA-binding and apoptosis-inducing agents” (Bioorg Med Chem, 2016).

Active and inactive are the calls of the source. No cut-off for these calls is given here.

For orientation: IC50 means the concentration needed to halve the response being measured.

For assay [1], the species on record is Homo sapiens. Put plainly: Stabilization of HTG21mu G-quadruplex DNA at 15 uM by PCR-stop assay. The method in brief: (§1)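 PCR-stop on forward primer HTG21 or mutant HTG21mu with reverse primer RevHTG21, each primer 0.4 µM. Mixes contained 0.2 mM dNTP and 1.5 U Taq in 1× Thermopol buffer (20 mM Tris–HCl, 10 mM KCl, 10 mM (NH4)2SO4, 2 mM MgSO4, 0.1% Triton X-100, pH 8.8). Ligand was tested at 0–15 µM. Products were resolved by electrophoresis and imaged under UV.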

The subject of assay [2] is Calf thymus DNA. Put plainly: Binding affinity to calf thymus DNA at 5 uM by fluorescence emission spectroscopic analysis. As to conditions: Bos taurus. The class given is nucleic-acid assay.
The test system of assay [3] is HeLa. Put plainly: Induction of apoptosis in human HeLa cells assessed as early apoptotic cells at 10 uM after 24 hrs by annexin V-FITC/propidium iodide staining-based flow cytometric analysis (reference value: 0.11%). Type of assay: functional. The method in brief:
(§2)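 HeLa cells were seeded at 3 × 10^5 per well in DMEM at 37 °C, 5% CO2, and treated with 0, 10, 20 or 40 µM for 24 h. Cells were trypsinized, washed in cold PBS, resuspended in binding buffer, and stained with Annexin V-FITC plus PI for 20 min in the dark. Flow cytometry quadrants defined early (Annexin+/PI−) and late (Annexin+/PI+) apoptotic cells.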

The species entered for assay [4] is Homo sapiens. Kind of assay: Binding affinity to HT6 G-quadruplex DNA at 0.5 to 1 compound to DNA ratio by NMR spectroscopic analysis. The method in brief: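 1H NMR at 25 °C on d(TTAGGG) 0.2 mM in 90% H2O/10% D2O with 150 mM KCl and 25 mM potassium phosphate, pH 7.0. Compound/quadruplex ratios were 0, 0.5 and 1. Watergate water suppression was used, and imino proton signals were monitored. Oligonucleotide was HPLC-purified.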

In a further assay the test system is A549. Kind of assay: Antiproliferative activity against human A549 cells after 44 hrs by MTT assay. The class given is functional, cell-based. The note with it: for IC50: A549, 44 h. The method in brief: (§3)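 HeLa, A549, SGC-7901 and MCF-7 cells seeded at 5 × 10^4 per well in DMEM at 37 °C, 5% CO2, incubated overnight. Cells were then treated at […], with 0.5% DMSO as control. MTT added for 4 h at 37 °C, formazan dissolved in DMSO, absorbance read at 570 nm. Inhibition % = (1 − Atreatment/Acontrol) × 100. Triplicate wells, each experiment repeated at least three times.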
Background: Tetrazolium dyes change colour on reduction, which living cells bring about.

The species entered for assay [5] is Homo sapiens. Kind of assay: Binding affinity to HTG21 G-quadruplex DNA at 5 uM by fluorescence emission spectroscopic analysis. The method in brief:
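Fluorescence emission titration with ligand fixed at […] and annealed HTG21 varied up to […]. Buffer was Tris–HCl 10 mM, pH 7.4, containing KCl or NaCl. Quenching was plotted as F0/F versus [HTG21]/[compound] and fitted.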

The next assay deals with MCF7. Kind of assay: Antiproliferative activity against human MCF7 cells after 44 hrs by MTT assay. As to conditions: for IC50: MCF7, 44 h. Type of assay: functional, cell-based. The method in brief: as §3
For assay [6], the system named is HeLa. Put plainly: Induction of apoptosis in human HeLa cells assessed as early apoptotic cells at 20 uM after 24 hrs by annexin V-FITC/propidium iodide staining-based flow cytometric analysis (reference value: 0.11%). Type of assay: functional. An outline of the steps: as §2
For orientation: A flow cytometer gives signals particle by particle.

The species named for assay [7] is Homo sapiens. Kind of assay: Binding affinity to HTG21 G-quadruplex DNA assessed as transition temperature using K+ buffer at 1:1 compound to DNA ratio by CD spectrometric analysis (reference value: 64.6 degC). The method in brief:
(§4)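 CD melting of HTG21 at 5 µM with ligand at 5 µM (1:1). Buffer was Tris–HCl 10 mM, pH 7.4, containing KCl or NaCl. Signal was monitored at 295 nm and curves were normalized to obtain the melting temperature. HTG21 was pre-annealed at 95 °C for 5 min, cooled slowly, and held at 4 °C overnight.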

Assay [8] is filed under the species Homo sapiens. Kind of assay: Stabilization of HTG21 G-quadruplex DNA at 2.5 to 15 uM by PCR-stop assay. The method in brief: as §1
The species named for assay [9] is Homo sapiens. Kind of assay: Binding affinity to HTG21 G-quadruplex DNA assessed as transition temperature using Na+ buffer at 1:1 compound to DNA ratio by CD spectrometric analysis (reference value: 55.1 degC). An outline of the steps:
as §4

Another assay deals with SGC-7901. Kind of assay: (§5) Antiproliferative activity against human SGC7901 cells after 44 hrs by MTT assay. The class given is functional, cell-based. The method in brief:
as §3

Assay [10] in a line: as §5. Type of assay: functional, cell-based. The note with it: SGC-7901, 44 h. The method in brief:
as §3

Assay [11] concerns HeLa. Put plainly: Induction of apoptosis in human HeLa cells assessed as late apoptotic cells at 40 uM after 24 hrs by annexin V-FITC/propidium iodide staining-based flow cytometric analysis (reference value: 0.36%). The class given is functional. The method in brief:
as §2

Assay [12] is filed under the species Homo sapiens. Put plainly: Binding affinity to HTG21 G-quadruplex DNA assessed as hypochromicity by electronic absorption spectroscopic analysis. An outline of the steps:
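Absorption titration with ligand fixed at […] and HTG21 added at […], in Tris–HCl 10 mM, pH 7.4, containing KCl or NaCl. HTG21 was annealed at 95 °C for 5 min, cooled slowly, and held at 4 °C overnight. Absorbance decrease was followed. Binding constant was taken from a plot of [DNA]/(εa−εf) versus [DNA].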

Assay [13] has as its system HeLa. Kind of assay: Induction of apoptosis in human HeLa cells assessed as chromatin condensation after 24 hrs by AO/EB staining-based fluorescent microscopic analysis. Type of assay: functional, cell-based. An outline of the steps:
(§6)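 HeLa monolayers were grown in 24-well plates and exposed for 24 h at 0, 5, 10, 20 and 40 µM. Cells were stained 10 min with AO/EB dye mix (100 µg/mL each) and washed with PBS. Morphology was then viewed by fluorescence microscopy: chromatin condensation, nuclear fragmentation, and membrane integrity.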

Assay [14] has as its system Calf thymus DNA. Put plainly: Binding affinity to calf thymus DNA assessed as hypochromicity by electronic absorption spectroscopic analysis. As to conditions: Bos taurus. Type of assay: nucleic-acid assay.
Assay [15] concerns HeLa. Put plainly: Induction of apoptosis in human HeLa cells assessed as late apoptotic cells at 10 uM after 24 hrs by annexin V-FITC/propidium iodide staining-based flow cytometric analysis (reference value: 0.36%). Type of assay: functional. An outline of the steps:
as §2

Assay [16] concerns HeLa. Put plainly: Induction of apoptosis in human HeLa cells assessed as late apoptotic cells at 20 uM after 24 hrs by annexin V-FITC/propidium iodide staining-based flow cytometric analysis (reference value: 0.36%). The class given is functional. The method in brief: as §2
In assay [17] the test system is HeLa. Put plainly: Induction of apoptosis in human HeLa cells assessed as increase in apoptotic ratio after 24 hrs by annexin V-FITC/propidium iodide staining-based flow cytometric analysis. Type of assay: functional, cell-based. The method in brief: as §2
For assay [18], the system named is HeLa. Kind of assay: Induction of apoptosis in human HeLa cells assessed as nuclear fragmentation after 24 hrs by AO/EB staining-based fluorescent microscopic analysis. The class given is functional, cell-based. The method in brief:
as §6

Assay [19] has as its system HeLa. Put plainly: Antiproliferative activity against human HeLa cells after 44 hrs by MTT assay. The class given is functional, cell-based. An outline of the steps: as §3
Assay [20] concerns HeLa. Put plainly: Induction of apoptosis in human HeLa cells assessed as early apoptotic cells at 40 uM after 24 hrs by annexin V-FITC/propidium iodide staining-based flow cytometric analysis (reference value: 0.11%). The class given is functional. An outline of the steps: as §2

For the compound `CN(C)CC(=O)Nc1ccc2oc3ccc(NC(=O)CN(C)C)cc3c(=O)c2c1`, the outcome in the assay filed under Homo sapiens [1] and in the assay with Calf thymus DNA [2] was inactive. Also, the Activity was 12.36% with HeLa [3]; “Dose-dependent effect” with A549; “Dose-dependent effect” in the assay on MCF7; 22.69% in the assay with HeLa [6]; “Dose-dependent effect” in the assay with SGC-7901; 60.78% with HeLa [11]. Further, the Activity result with HeLa [13] was “Dose-dependent effect”; in the assay on HeLa [15], 9.45%; in the assay on HeLa [16], 18.24%; in the assay on HeLa [17], “Dose-dependent effect”; with HeLa [18], “Dose-dependent effect”; in the assay on HeLa [19], “Dose-dependent effect”. The Activity in the assay on HeLa [20] came out at 32.07%. Further, the result in the assay listed under Homo sapiens [4], in the assay filed under Homo sapiens [5] and in the assay listed under Homo sapiens [8] was Active. For the same compound, the IC50 with A549 was determined as 18.7 µM; in the assay with MCF7, 23 µM; in [10], 17.3 µM; in the assay with HeLa [19], 13.2 µM. Also, the T in the assay filed under Homo sapiens [7] turned out to be 70.3 °C; in the assay listed under Homo sapiens [9], 60.8 °C. Moreover, the values for the Kb in the assay listed under Homo sapiens [12] and with Calf thymus DNA [14] were 2.89 ×10⁴ /M and 0.46 ×10⁴ /M, respectively.

For the compound `CCN(CC)CC(=O)Nc1ccc2oc3ccc(NC(=O)CN(CC)CC)cc3c(=O)c2c1`, the Activity entry with A549, in the assay on MCF7, with SGC-7901, with HeLa [13], in the assay with HeLa [18] and in the assay on HeLa [19] was “Dose-dependent effect” in each case. Moreover, the IC50 in the assay with A549 turned out to be 19.9 µM; in the assay on MCF7, 26.6 µM; in assay [10], 32.2 µM; in the assay with HeLa [19], 20.4 µM.

For the compound `O=C(CN1CCOCC1)Nc1ccc2oc3ccc(NC(=O)CN4CCOCC4)cc3c(=O)c2c1`, the Activity entry with A549, in the assay on MCF7, in the assay on SGC-7901, with HeLa [13], in the assay with HeLa [18] and in the assay on HeLa [19] was “Dose-dependent effect” in each case. The half-maximal inhibitory concentration (IC50) is 80.5 µM in the assay on A549, more than 100 µM in the assay with MCF7, 84.9 µM in assay [10] and more than 100 µM with HeLa [19].

Consider `O=C(CN1CCCC1)Nc1ccc2oc3ccc(NC(=O)CN4CCCC4)cc3c(=O)c2c1`, for which the Activity entry in the assay with A549, in the assay with MCF7, in the assay with SGC-7901, in the assay on HeLa [13], in the assay with HeLa [18] and in the assay with HeLa [19] was “Dose-dependent effect” in each case. Further, the IC50 with A549 was 21.5 µM; in the assay with MCF7, 34.9 µM; in [10], 35.9 µM; in the assay with HeLa [19], 48.2 µM.

For the compound `O=C(CN1CCCCC1)Nc1ccc2oc3ccc(NC(=O)CN4CCCCC4)cc3c(=O)c2c1`, the Activity result in the assay with A549, in the assay on MCF7, with SGC-7901, in the assay with HeLa [13], in the assay with HeLa [18] and in the assay with HeLa [19] was “Dose-dependent effect” each time. In addition, the IC50 in the assay on A549 is more than 100 µM; in the assay on MCF7, 83.9 µM; in assay [10] it was 86.7 µM; in the assay on HeLa [19], more than 100 µM.
